Granule exo inh: blocks lytic granule exocytosis; TALL-104 LAMP-1 surface exposure, flow cytometry; cells stimulated with thapsigargin and PMA; hit rate 0.66% among 360,000; inhibition, % at 10 µM;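 active = inhibition above about 55%, limit read from the data; inconclusive = no clear call, values can overlap the other calls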
HNF4A DNA FP: change in binding of human HNF4 alpha to DNA; P41235; activity change, % at 10 µM; HNF4a-FITC DNA binding, fluorescence polarization, 1 h; hit rate 0.3% among 360,000; in the data active = activity change above about 30%, passing the limit was not always enough
Target sequence (P41235 whole entry, looked up): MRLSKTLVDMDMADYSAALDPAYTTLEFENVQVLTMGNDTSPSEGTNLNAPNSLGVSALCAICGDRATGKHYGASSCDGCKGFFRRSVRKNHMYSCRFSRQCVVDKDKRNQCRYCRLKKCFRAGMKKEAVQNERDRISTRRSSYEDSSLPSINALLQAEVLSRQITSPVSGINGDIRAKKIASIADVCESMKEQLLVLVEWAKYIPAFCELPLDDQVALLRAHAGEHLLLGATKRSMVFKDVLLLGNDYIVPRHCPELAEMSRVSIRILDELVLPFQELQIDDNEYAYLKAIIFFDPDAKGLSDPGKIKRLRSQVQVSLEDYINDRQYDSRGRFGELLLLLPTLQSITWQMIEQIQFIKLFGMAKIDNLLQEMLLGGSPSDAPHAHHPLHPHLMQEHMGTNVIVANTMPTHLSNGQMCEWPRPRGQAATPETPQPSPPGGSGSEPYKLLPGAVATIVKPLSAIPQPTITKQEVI
Myeloid diff 2: promotes myeloid progenitor differentiation | ER-HoxA9 myeloid progenitors, lysozyme-GFP differentiation, flow cytometry | calls only at 10 µM | hit rate 1% among 360,000 | AID 624256;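 active = normalized GFP-positive differentiation at or above the plate's own cutoff, the solvent-only control mean plus 3 SD; inconclusive = no clear call, values can overlap the other calls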;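 note: cells exposed to compound for four days before flow analysis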
CSN deneddyl inh: blocks human CSN-mediated cullin deneddylation; hit rate 0.38% among 360,000; Purified CSN, SCF-Nedd8-OG deneddylation, fluorescence polarization; inhibition, % at 12.5 µM;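 active = pattern-corrected inhibition above about 35%, with an unprinted fluorescence ratio check between 0.5 and 1.5, limit read from the data, passing the limit was not always enough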;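 note: 0% = enzyme with substrate and 100% = substrate without enzyme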
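test system = HEK293T-derived human Csn5 enzyme | amount = 0.24 nM Csn5 enzyme, final concentration | medium = Tris/NaCl/DTT buffer, pH 7.5 | schedule = 90 min reaction at room temperature | signal = FP | evaluation = inhibition of Csn5 cleavage, % | compound dosing = single dose of 12.5 µM compound with 0.25% DMSO | probe or stimulus = 10 nM SCFSkp2-Nedd8OG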
Granule exo CP1: lytic granule exocytosis inhibition | shares compounds with Granule exo inh | TALL-104 cells, LAMP-1 externalization, flow cytometry; stimulated with PMA plus thapsigargin | inhibition, % at 10 µM | hit rate 11% among 1,500; in the data active = inhibition above about 60%;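 note: 0% = stimulated vehicle wells and 100% = unstimulated wells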
Active calls of the source: *; i = inactive; ? = inconclusive; . = not tested or not shown; ! = a repeat was not active. Hits are enriched below; roughly 2.2% of the tested compounds scored in any of these assays.

SMILES	Granule exo inh	HNF4A DNA FP	Myeloid diff 2	CSN deneddyl inh	Granule exo CP1
O=C(NCCC1CCCCN1S(=O)(=O)c1ccccc1)C(=O)NC1CC1 (centres undefined)	-2	-4	i	-1	.
COc1ccc(OC)c(-c2csc(NC(=O)c3ccc(OCC4CCCO4)cc3)n2)c1 (centres undefined)	-3	0	i	-1	.
CCCCCCSc1cccc(-c2nc3ccccn3c2NCc2ccccc2)c1	58*!	0	i	-3	95*
COc1ccc(C)cc1N(CC(=O)N1CCCCCC1)S(C)(=O)=O	-8	0	i	3	.
OC(CNCc1ccco1)Cn1c2ccc(Br)cc2c2cc(Br)ccc21 (centres undefined)	78*	3	i	12	-9
COc1ccc(NC(=O)Nc2cccc3c2O[C@H](CN(C)S(=O)(=O)c2ccc(OC)cc2)[C@@H](C)CN([C@H](C)CO)C3=O)cc1	-18	4	i	3	.
CC(=O)Nc1cc(-c2ccccc2F)cn2c(-c3ccccc3)cnc12	79*	2	i	1	94*
COCOCCn1cc(CN2CCS(=O)(=O)N(Cc3ccc(-c4ccc(Cl)c(Cl)c4)cc3)C(C(C)C)C2=O)nn1 (centres undefined)	57*	-4	i	0	33
CCOc1cccc2sc(N(CCCN(C)C)C(=O)c3ccc(S(=O)(=O)N(CC)Cc4ccccc4)cc3)nc12	64*	4	i	3	60*
COc1ccccc1NC(=O)c1cc(S(=O)(=O)N2CCc3ccccc32)ccc1F	74*	-3	i	-2	-12
COc1ccc(C)cc1NC(=O)CCNC(=O)Cn1cnc2ccccc2c1=O	-2	3	?	3	.
O=C(C[C@H]1C/C=C\C[C@H](Cc2ccc(F)cc2)C(=O)O[C@@H](c2ccccc2)CNC1=O)N[C@@H](CO)Cc1ccccc1	56*	-4	i	-1	-4
Cc1cccc(NC(=O)CCN2C(=O)c3ccccc3S2(=O)=O)c1C	2	-2	i	0	.
CN1c2cccc3cccc(c23)N(C)C1c1cccs1	12	0	i	-3	.
CN=C1c2cc3c(Br)c(OC)ccc3n2CCN1C	1	10	i	-3	.
C[C@H](CO)N1C[C@H](C)[C@@H](CN(C)C(=O)Nc2ccc(C(F)(F)F)cc2)Oc2ccc(NC(=O)Nc3ccc(C(F)(F)F)cc3)cc2C1=O	34	2	i	-2	.
Cc1ccc(S(=O)(=O)N2CCN(C(=O)COC(=O)Cc3ccc(Cl)cc3)CC2)c(C)c1	-1	-2	i	-1	.
O=C1/C(=C\c2cccs2)Sc2ccc3ccccc3c21	85*	20	i	16	-1
Nc1ccccc1O	3	-6	i	0	.
Cc1c([C@@H]2C[C@H]3CN(Cc4cccc(Cl)c4)C(=O)[C@]34CCCN24)cnn1C	78*	21	i	7	-3
COc1ccccc1NC(=O)C1(c2ccccc2)CCCC1	85*	-1	i	5	-3
CN(C)C(=O)Cn1cc(S(=O)(=O)Cc2ccccc2)c2ccccc21	0	4	i	0	.
CCN(CC)CCNc1nc(-c2ccc(OC)cc2)c(-c2ccc(OC)cc2)s1	66*	-2	i	3	-2
C=CCc1ccc(OCC(O)CN2CCC(Cc3ccccc3)CC2)c(OC)c1 (centres undefined)	56*	1	i	-3	-9
CC1CCCN(CCOc2cccc(Oc3ccccc3)c2)C1 (centres undefined)	60*	0	i	-2	-10
SMILES	Granule exo inh	HNF4A DNA FP	Myeloid diff 2	CSN deneddyl inh	Granule exo CP1
CCCN(C(=O)Cn1nc(C)c([N+](=O)[O-])c1C)c1c(N)n(Cc2ccccc2)c(=O)[nH]c1=O	8	8	i	5	.
C[C@@H]1CN([C@H](C)CO)C(=O)c2c(c3ccccc3n2C)-c2ccccc2CO[C@H]1CN(C)Cc1ccc(C(F)(F)F)cc1	4	3	i	1	.
COc1ccc(NC(=O)c2ccc(NC(=O)CN3CCN(c4ccccc4)CC3)cc2)cc1	9	-1	i	4	.
Clc1nc(CN2CCCCC2)nc2sc3c(c12)CCCC3	98*	8	i	3	-12
CCC(=C(c1ccc(OC)cc1)c1ccc(OC)cc1)c1cn(CC(O)CN2CCN(C)CC2)c2ccccc12 (centres undefined)	89*	2	i	0	83*
CN1CCN(c2c([N+](=O)[O-])cnc3ccccc23)CC1	10	2	i	-1	.
O=C(CN1CCN(C(C(=O)Nc2cc(C(F)(F)F)ccc2Cl)c2ccccc2)CC1)NC1CC1 (centres undefined)	80*	-2	i	-3	-4
Cn1c(C(=O)NC2CC2)cc2c(=O)n(C)c3ccccc3c21	-2	5	i	0	.
C=CCN(C(=O)Cc1cccs1)c1nc(-c2ccc(S(C)(=O)=O)cc2)cs1	6	0	i	7	.
O=P(c1ccccc1)(c1ccccc1)C(O)c1ccc(Br)cc1 (centres undefined)	60*	-2	i	1	-12
O=C(Nc1cccc(O)c1)N1CCOCC1	3	0	.	-2	.
CCOC(=O)c1c(NC(=O)CSc2nnnn2-c2ccccc2OCC)sc2c1CC(C)(C)NC2(C)C	65*	-2	i	-5	63*
CCCCN(C(=O)c1c(C)noc1C)c1c(N)n(CCC)c(=O)[nH]c1=O	-1	0	i	11	.
CN(C(=O)c1cccc(NC(=O)Cc2ccc(NC(=O)C3CCCN(C(=O)C4CC4)C3)cc2)c1)C1CCC1 (centres undefined)	0	0	i	4	.
CCOc1cc(/C=C/C(=O)OCC(=O)NCc2ccco2)cc(Cl)c1OC	-7	1	i	0	.
CC(C)(C)[C@@H]1COC(=O)[C@@H](Cc2ccc(F)cc2)C/C=C\C[C@H](CC(=O)N(CCO)Cc2ccccc2)C(=O)N1	57*	-1	i	2	-16
COc1cccc(CN(C)C(=O)c2ccc(Oc3ccccc3)cc2)c1OC	73*	-1	i	0	27
Cc1ccc(S(=O)(=O)CCC(=O)N2CCN(c3ccc([N+](=O)[O-])cc3)CC2)cc1	-2	-8	i	2	.
CCC1C(=O)C(CC)C(c2ccccc2)NC1c1ccccc1 (centres undefined)	61*	-3	i	2	-5
CCOC(=O)C1(CCOc2ccccc2)CCN(Cc2cccc(OC)c2O)CC1	69*	2	i	-1	-9
Oc1ccc(Cl)cc1C=Nc1ccccc1Br	4	4	i	-13	.
CCOc1ccc(Cl)cc1CNCCCSc1nc(C)cc(C)n1	87*	2	i	0	-3
CC1CCN(CCCNC(=O)c2ccc3c(=O)n(Cc4ccc(Cl)cc4)c(=S)[nH]c3c2)CC1	71*	1	i	6	11
